From PubChem BioAssay
YB-1 expression – inhibitors of YB-1 gene expression, primary screen, cell-based, fluorescence. U2OS, qRT-PCR YB-1 vs CDIP delta delta Cp, 16 h; hits give high values; zero = DMSO, each unit about twofold. delta delta Cp (YB-1 minus CDIP) (concentration not given with the values). actives 0.37% (n = 30,000);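 active means delta delta Cp rounded down to an integer at or above 3, about 3 SD of DMSO wells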;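 further: higher means less YB-1 transcript or more CDIP transcript relative to DMSO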
INS-1E ATP HTS – protection of INS-1E cells from cytokine death, primary screen, ATP luminescence, single point; INS-1E cytokine-induced death, 48 h; normalised: neutral wells 0, positive control 100; protection from cytokine-induced ATP loss, % at 10 µM; actives 0.1% (n = 20,000);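 active means mean replicate protection from cytokine-induced ATP loss at least 50% and at least 75% of replicates each reaching 50%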
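Assay system – rat INS-1E insulinoma cell line · Quantity – 8000 cells per well · Buffer or medium – RPMI without phenol red, 5% FBS · Schedule – 48 h co-treatment, 10 min post-lysis read · Technique – luminescent ATP assay (CellTiter-Glo)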
T cruzi intra – inhibitors of intracellular Trypanosoma cruzi, primary screen, cell-based, plate reader, single point, set 2 | intracellular Trypanosoma cruzi in host cells | activity score (inhibition), % at 5.01 µM | actives 4.9% (n = 22,000); in the data active means activity score above about 55%;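 further: parasites and compound incubated about four days before reading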
Of the large screens only hits and unclear results are named; the others gave an inactive call. This is one part of a sample in which hits are shown more often than they occur.

C[C@@H]1CN([C@H](C)CO)C(=O)Cc2cc(NC(=O)Nc3ccc4c(c3)OCO4)ccc2O[C@@H]1CN(C)Cc1ccc2c(c1)OCO2	none
C[C@@H]1CN([C@H](C)CO)C(=O)c2cc(NC(=O)Nc3cccc4ccccc34)ccc2O[C@H]1CN(C)Cc1ccc(Cl)c(Cl)c1	T cruzi intra 58.0
C[C@H](CO)N1C[C@H](C)[C@H](CN(C)CC2CCCCC2)Oc2ccc(NC(=O)Nc3cccc4ccccc34)cc2CC1=O	T cruzi intra 61.0
C[C@H]1CN([C@@H](C)CO)C(=O)c2cc(NC(=O)Nc3cccc4ccccc34)ccc2O[C@H]1CN(C)Cc1ccccc1	none
C[C@H](CO)N1C[C@H](C)[C@H](CN(C)Cc2ccc(C(=O)Nc3ccccc3N)cc2)Oc2c(NC(=O)C3CC3)cccc2C1=O	none
Cc1ccc(S(=O)(=O)N(C)C[C@@H]2Oc3ncc(C#Cc4ccccc4)cc3C(=O)N([C@H](C)CO)C[C@@H]2C)cc1	T cruzi intra 57
C[C@@H]1CN([C@@H](C)CO)C(=O)c2cccc(NC(=O)Nc3ccc(C(F)(F)F)cc3)c2O[C@@H]1CN(C)Cc1ccc(Oc2ccccc2)cc1	T cruzi intra 87
C[C@@H]1CN([C@H](C)CO)C(=O)c2cc(NC(=O)Nc3cccc4ccccc34)ccc2O[C@@H]1CN(C)Cc1ccc(Cl)c(Cl)c1	none
C[C@H](CO)N1C[C@H](C)[C@H](CN(C)CC2CCCCC2)Oc2c(NC(=O)c3nc4ccccc4s3)cccc2C1=O	T cruzi intra 66
C[C@@H]1CN([C@@H](C)CO)C(=O)c2cc(NC(=O)Cn3cnnn3)ccc2O[C@@H]1CN(C)Cc1ccc(Cl)c(Cl)c1	none
C[C@@H]1CN([C@@H](C)CO)C(=O)c2cccc(NS(=O)(=O)c3ccc(Cl)cc3)c2O[C@@H]1CN(C)Cc1ccc(C(=O)Nc2ccccc2N)cc1	none
C[C@H]1CN([C@@H](C)CO)C(=O)c2cccc(NC(=O)C3CCCCC3)c2O[C@H]1CN(C)Cc1ccc(C(=O)Nc2ccccc2N)cc1	T cruzi intra 66
C[C@@H]1CCCCO[C@@H](CN(C)C)[C@@H](C)CN([C@H](C)CO)C(=O)c2cc(NC(=O)Cc3ccccc3)ccc2O1	none
CC(C)NC(=O)Nc1ccc2c(c1)CC(=O)N([C@H](C)CO)C[C@@H](C)[C@@H](CN(C)C(=O)Nc1ccccc1)O2	none
C[C@H](CO)N1C[C@H](C)[C@H](CN(C)CC2CCCCC2)Oc2c(NC(=O)Nc3ccc(F)cc3)cccc2C1=O	none
C[C@H](CO)N1C[C@H](C)[C@H](CN(C)C(=O)Nc2ccc(F)cc2)Oc2ccc(NC(=O)Nc3ccc4c(c3)OCO4)cc2CC1=O	none
C[C@H](CO)N1C[C@H](C)[C@@H](CN(C)CC2CCCCC2)Oc2c(NC(=O)c3nc4ccccc4s3)cccc2C1=O	T cruzi intra 64
COc1ccc(S(=O)(=O)Nc2ccc3c(c2)C(=O)N([C@H](C)CO)C[C@H](C)[C@H](CN(C)Cc2ccc(C(=O)Nc4ccccc4N)cc2)OCCCC[C@@H](C)O3)cc1	none
C=C1C(=O)O[C@@H]2/C=C(/CO)CC/C=C(/C=O)C[C@@H](O)[C@@H]12	none (no result: INS-1E ATP HTS, T cruzi intra)
COc1ccc(CN(C)C[C@@H]2Oc3c(NC(=O)c4ccncc4)cccc3C(=O)N([C@H](C)CO)C[C@H]2C)cc1	T cruzi intra 76
C[C@H](CO)N1C[C@H](C)[C@H](CN(C)Cc2ccc(C(F)(F)F)cc2)Oc2ccc(NC(=O)Cc3cn(C)c4ccccc34)cc2C1=O	none (no result: INS-1E ATP HTS)
O=C(N/N=C/c1ccc(I)cc1)c1ccccc1O	none
C[C@H](CO)N1C[C@H](C)[C@H](CN(C)S(=O)(=O)c2cccc(F)c2)Oc2ncc(C#Cc3ccc(F)cc3)cc2C1=O	T cruzi intra 64
Cc1noc(C)c1NC(=O)N(C)C[C@H]1OCc2cnnn2CCCC(=O)N([C@@H](C)CO)C[C@@H]1C	none (no result: INS-1E ATP HTS)
COc1ccc(NC(=O)Nc2ccc3c(c2)CC(=O)N([C@H](C)CO)C[C@@H](C)[C@H](CN(C)Cc2ccc(C(F)(F)F)cc2)O3)cc1	T cruzi intra inconclusive
C[C@@H]1CN([C@H](C)CO)C(=O)c2cccc(NC(=O)c3ccc(-c4nccs4)cc3)c2O[C@@H]1CN(C)Cc1ccc2c(c1)OCO2	none
C[C@@H]1CN([C@H](C)CO)C(=O)c2cccc(NC(=O)c3nc4ccccc4s3)c2O[C@@H]1CN(C)CC1CCCCC1	none
C[C@@H]1CN([C@H](C)CO)C(=O)Cc2cc(NC(=O)Nc3ccc4c(c3)OCO4)ccc2O[C@@H]1CN(C)Cc1ccc(Cl)c(Cl)c1	T cruzi intra 74.4
O=C(N/N=C/c1ccc(N2CCCC2)cc1)c1ccccc1O	none
C[C@@H]1CN([C@H](C)CO)C(=O)c2cccc(NC(=O)c3ccncc3)c2O[C@@H]1CN(C)Cc1ccncc1	none
C[C@@H]1CN([C@H](C)CO)C(=O)Cc2cc(NC(=O)C3CC3)ccc2O[C@@H]1CN(C)Cc1ccc(Cl)c(Cl)c1	none
CC(C)NC(=O)N(C)C[C@H]1Oc2ccc(NC(=O)Nc3cccc4ccccc34)cc2CC(=O)N([C@@H](C)CO)C[C@H]1C	none
C[C@@H]1CN([C@@H](C)CO)C(=O)c2cccc(NC(=O)c3ccncc3)c2O[C@@H]1CN(C)Cc1ccc(Oc2ccccc2)cc1	T cruzi intra 78
C[C@H]1CN([C@@H](C)CO)C(=O)Cc2cc(NS(=O)(=O)c3ccc(Cl)cc3)ccc2O[C@H]1CN(C)CC1CCCCC1	T cruzi intra 73.2
C[C@@H]1CCCCO[C@H](CN(C)Cc2ccccc2)[C@@H](C)CN([C@H](C)CO)C(=O)c2cc(NC(=O)Nc3ccc(F)cc3)ccc2O1	none
CC(=O)Nc1c(Br)c(C2CC2)nn1-c1ccccc1	none (no result: INS-1E ATP HTS, T cruzi intra)
C[C@@H]1CN([C@H](C)CO)C(=O)c2cccc(NC(=O)c3nc4ccccc4s3)c2O[C@H]1CN(C)S(=O)(=O)c1ccc(F)cc1	none
COc1cc(Br)cc(/C=N/NC(=O)c2ccccc2O)c1O	T cruzi intra 79
C[C@@H]1CN([C@@H](C)CO)C(=O)Cc2cc(NC(=O)Nc3ccccc3)ccc2O[C@@H]1CN(C)Cc1ccc(Oc2ccccc2)cc1	T cruzi intra 81
C[C@H](CO)N1C[C@H](C)[C@@H](CN(C)S(=O)(=O)c2ccc(Cl)cc2)Oc2c(NC(=O)Nc3ccccc3)cccc2C1=O	T cruzi intra 68
C[C@H](CO)N1C[C@H](C)[C@@H](CN(C)CC2CCCCC2)Oc2c(NC(=O)Nc3ccc(C(F)(F)F)cc3)cccc2C1=O	T cruzi intra 69.3
COC(=O)CCCCCCC(=O)N/N=C/c1ccccc1O	none
C[C@H](CO)N1C[C@H](C)[C@H](CN(C)S(C)(=O)=O)Oc2ncc(C#Cc3ccc(C(F)(F)F)cc3)cc2C1=O	none (no result: INS-1E ATP HTS)
COc1ccc(S(=O)(=O)Nc2ccc3c(c2)CC(=O)N([C@@H](C)CO)C[C@H](C)[C@H](CN(C)Cc2ccc(Cl)c(Cl)c2)O3)cc1	T cruzi intra 73
